From PubChem BioAssay
CSN inh: inhibitors of CSN-mediated cullin deneddylation, primary screen, biochemical, fluorescence polarization, uHTS; COP9 signalosome complex subunit 5 (Homo sapiens), Q92905; Purified CSN, SCF-Nedd8-OG deneddylation; inhibition, % at 12.5 µM; hit rate 0.38% among 360,000; AID 651999, 2013;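 active = pattern-corrected inhibition above about 35%, with an unprinted fluorescence ratio check between 0.5 and 1.5, limit read from the data, passing the limit was not always enough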;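 also: 0% = enzyme with substrate and 100% = substrate without enzyme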
Target sequence (Q92905 whole entry, looked up, one chain of several): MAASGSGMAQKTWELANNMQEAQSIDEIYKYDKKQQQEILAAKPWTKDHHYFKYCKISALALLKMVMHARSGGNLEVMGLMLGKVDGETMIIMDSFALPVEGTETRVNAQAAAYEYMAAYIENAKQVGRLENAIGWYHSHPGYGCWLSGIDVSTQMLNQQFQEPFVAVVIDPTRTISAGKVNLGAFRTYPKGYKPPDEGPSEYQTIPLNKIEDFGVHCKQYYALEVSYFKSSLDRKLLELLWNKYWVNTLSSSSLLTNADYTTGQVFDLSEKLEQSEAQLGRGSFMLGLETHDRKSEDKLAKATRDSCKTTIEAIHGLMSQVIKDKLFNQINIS
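test system = HEK293T-derived human Csn5 enzyme | amount = 0.24 nM Csn5 enzyme, final concentration | medium = Tris/NaCl/DTT buffer, pH 7.5 | schedule = 90 min reaction at room temperature | signal = FP | evaluation = inhibition of Csn5 cleavage, % | compound dosing = single dose of 12.5 µM compound with 0.25% DMSO | probe or stimulus = 10 nM SCFSkp2-Nedd8OG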
Granule exo inh: LAMP-1 surface exposure blockers, TALL-104 cells – cell-based, flow cytometry, MLPCN library, primary screen; TALL-104 LAMP-1 surface exposure; cells stimulated with thapsigargin and PMA; inhibition, % at 10 µM; hit rate 0.66% among 360,000; AID 651702, 2012;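 active = inhibition above about 55%, limit read from the data; inconclusive = no clear call, values can overlap the other calls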
Myeloid diff 2: induction of myeloid progenitor differentiation, primary screen, cell-based, flow cytometry, MLPCN library; ER-HoxA9 myeloid progenitors, lysozyme-GFP differentiation; calls only at 10 µM; hit rate 1% among 360,000;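 active = normalized GFP-positive differentiation at or above the plate's own cutoff, the solvent-only control mean plus 3 SD; inconclusive = no clear call, values can overlap the other calls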;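 also: cells exposed to compound for four days before flow analysis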
HNF4A DNA FP: change in binding of human HNF4A to DNA, primary screen, biochemical, fluorescence polarization, FITC-DNA; hit rate 0.3% among 360,000; 1 h; AID 1224865, 2016; activity change, % at 10 µM; in the data active = activity change above about 30%, passing the limit was not always enough
Starred values were filed as active, the others as inactive; i = inactive; ? = inconclusive; · = no result given; + = active, no number. Compounds with a hit are over-represented: about 2.2% of the library has one in this group of screens.

SMILES | CSN inh | Granule exo inh | Myeloid diff 2 | HNF4A DNA FP
CC(=O)c1ccccc1NC(=O)COC(=O)/C(=C/c1ccccc1)n1nnnc1C | -2 | -4 | ? | 3
Cc1ccc(C(=O)Nc2cccc(-c3cn4ccccc4n3)c2)cc1 | 35* | 7 | i | -1
O=C(C[C@H]1C[C@H](C(=O)N2CCOCC2)[C@@]2(CCC3CCCC3)c3[nH]c4ccc(Cl)cc4c3CCN2C1=O)NCCCn1ccnc1 | -1 | 33 | i | -7
O=C(Nc1nc(-c2ccccc2)cs1)c1ccco1 | 3 | 2 | i | -3
CCOC(=O)C(Cc1ccccc1)NC(=O)Cn1nnc(-c2ccccc2)n1 (centres undefined) | -4 | 1 | i | 39*
COc1cccc(NC(=O)C(=O)N2CCOCC2)c1 | -4 | -4 | + | 0
CC1CCN(C(=O)CCNC(=O)Cn2cnc3sc4c(c3c2=O)CCCC4)CC1 | 125* | 0 | i | 1
Cc1ccc(S(=O)(=O)N2CCCc3cc(NC(=O)c4c(F)cccc4F)ccc32)cc1 | -1 | -1 | + | 0
CC[C@@H]1C(c2ccc(F)cc2)=NN(c2ccccc2)[C@H]1C(=O)N1CCOC1=O | 5 | -3 | i | 1
COc1cc(/C=C2/C(=N)N3C(=NC2=O)SN=C3S(C)(=O)=O)ccc1OC(=O)c1ccco1 | 31 | -4 | i | 51*
NC(=O)c1cc[n+](Cc2ccccc2Cl)cc1 | 0 | 2 | i | -5
CN(CC(=O)Nc1cc(S(=O)(=O)N2CCCCCC2)ccc1Cl)Cc1ccc2c(c1)OCO2 | -4 | -17 | i | 2
Oc1ccc(/C=N/Nc2ccnc3cc(Cl)ccc23)c(O)c1 | 24 | 3 | + | 40
O=C(OCC(=O)N1CCC(Cc2ccccc2)CC1)c1ccccc1O | 5 | 2 | i | 7
COc1ccc(C2=NN(C(=O)COC(=O)c3ccc(NC(=O)CC#N)cc3)C(c3ccco3)C2)cc1 (centres undefined) | 130 | -2 | + | 125
O=C1NC[C@@H]2CCCN2C1=O | 2 | -9 | i | 3
Cc1cccc(-n2nc3c(c2NC(=O)c2ccco2)CSC3)c1C | 36* | 6 | i | -20
CC(OC(=O)/C=C/c1cccs1)C(=O)Nc1ccc(S(N)(=O)=O)cc1 (centres undefined) | 3 | -3 | i | 1
CC(OC(=O)c1nc(Cl)ccc1Cl)C(=O)NCc1ccccc1 (centres undefined) | 0 | 3 | i | 0
CCn1cc(C(=O)N2CCN(c3cccc(C)c3C)CC2)c(=O)c2ccc(C)nc21 | -2 | -4 | i | 1
Cc1nc(N)nc(N)c1Oc1ccc(Cl)cc1 | 7 | -1 | + | -1
Nc1ccc2nc(-c3cccnc3)[nH]c2c1 | 8 | -4 | i | 1
CCn1cc(CNC(=O)/C=C/c2cnn(C)c2)c(C)n1 | -1 | -2 | i | 45*
CCN(CC)C1=CC2=CC(=C(C#N)C#N)CCC2CC1 (centres undefined) | -75 | 11 | + | -99
COc1ccc(N(C)S(=O)(=O)c2cccc(C(=O)Nc3cc(OC)ccc3OC)c2)cc1 | -12 | 14 | i | 2
SMILES | CSN inh | Granule exo inh | Myeloid diff 2 | HNF4A DNA FP
CCOC(=O)c1c(NC(=O)CCS(=O)(=O)c2ccccc2)sc2c1CC(C)(C)NC2(C)C | 0 | -2 | i | 3
C[C@H](CO)N1C[C@H](C)[C@H](CN(C)C(=O)NC2CCCCC2)Oc2ncc(Br)cc2C1=O | -3 | 3 | + | 2
COCCCNc1ccn2nc(-c3cccc(OCc4ccccc4)c3)cc2n1 | -4 | 4 | i | 4
Cc1ccc(S(=O)(=O)c2nc(S(C)(=O)=O)sc2N2CCC(O)CC2)cc1 | 3 | -1 | i | -4
CCCNC(=O)Cn1c(=O)/c(=C\c2ccc(-c3ccc([N+](=O)[O-])cc3)o2)s/c1=C\C(=O)C(C)(C)C | 35 | -2 | + | 135
Cc1cc(C)nc(N2C(=O)CC(C(=O)O)NC2=NCCc2c[nH]c3ccccc23)n1 (centres undefined) | 2 | -3 | i | 1
N#Cc1ccc(C(=O)NC(=S)N2CCN(C=O)CC2)cc1 | 0 | -1 | i | -2
Cc1cccc([C@@H]2[C@@H]3C(=O)N(Cc4ccccc4)C(=O)[C@@H]3[C@]3(Cc4ccc(Cl)cc4)C(=O)N(c4cccc(Br)c4)C(=O)N23)c1 | 0 | 1 | + | -1
O=C(NCCN1CCC(n2c(=O)[nH]c3ccccc32)CC1)c1cccc2c1-c1ccccc1C2=O | 49* | 1 | i | 1
CC(C)(C)OC(=O)NC1CNNC1=O (centres undefined) | 0 | -4 | i | 1
CCOC(=O)c1c(C)nc2sc(C(=O)Nc3ccccc3)c(N)c2c1-c1ccc(OC)cc1 | -1 | 13 | + | 3
Cc1ccc(S(=O)(=O)NC2=C(N3CCN(Cc4ccccc4)CC3)C(=O)c3ccccc3C2=O)cc1 | 5 | 0 | + | 0
O=C(OCc1ccccc1)N1CCC2CC1c1ccc(Cl)cc12 (centres undefined) | 0 | 1 | + | -3
CN(C)c1ccc(/C=C(/NC(=O)c2ccccc2)C(=O)NCCCn2ccnc2)cc1 | 72* | 0 | i | 14
CC(/C=C1\SC(=Nc2cccnc2)NC1=O)=C\c1ccccc1 | 7 | 57* | i | 20
Cc1ccc(NC(=O)/C=C/c2cccc(C(F)(F)F)c2)cc1 | 4 | -2 | i | 6
CC(=O)NCCOC(=O)c1nn(Cc2ccccc2)c(=O)c2ccccc12 | 2 | 3 | i | 11
COc1ccccc1N1CCN(C(=O)C(C)NC(=O)c2ccco2)CC1 (centres undefined) | 2 | -1 | i | -1
CC(C(=O)O)N1C(=O)CSC1=S (centres undefined) | 4 | -1 | i | 88*
O=C(CCCC(=O)N(CC(=O)NC1CCCCC1)c1ccccc1F)Nc1ccccn1 | -6 | 0 | i | 2
O=C(Cc1ccc([N+](=O)[O-])cc1)OCc1ccc([N+](=O)[O-])cc1 | -1 | 6 | i | 2
COCCn1c(SCC(=O)NCc2ccc(F)cc2)nc2ccccc21 | -1 | 9 | i | 2
CC(C)COC(=O)NCC12C=CC(O1)C1C(=O)N(c3ccc(Cl)cc3)C(=O)C12 (centres undefined) | 1 | 91* | i | -1
CC(=O)N(c1ccc2oc(=O)sc2c1)S(=O)(=O)c1cccc2cccnc12 | 3 | -2 | i | 31*
COc1ccc(NC(=O)Cn2nnc(-c3ccccc3NC(=O)c3ccco3)n2)cc1 | 7 | -3 | + | -2
O=S(=O)(Nc1ccc2c3c(cccc13)CC2)c1ccc(F)cc1 | 10 | -2 | i | 10
Nc1cccc2c(O)cccc12 | 15 | 23 | + | 3
